Drawing on ChEMBL document CHEMBL1154512, “PA-824 kills nonreplicating Mycobacterium tuberculosis by intracellular NO release” (2008), this text covers Ratio and Activity for eight compounds.

The test system of assay [1] is Mycobacterium tuberculosis. Put plainly: Induction of nitrous acid production in NRP2 phase Mycobacterium bovis BCG assessed as ratio of Vmax to Km under hypoxic non replicating condition. The format is functional, variant bovis BCG. Put shortly:
(§1)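 NO release measured inside BCG cells preloaded with the NO-specific fluorescent probe DAF-FM diacetate and then treated with compound. Fluorescence (RFU) followed over time. Rate expressed as apparent Vmax/Km, i.e. RFU per hour divided by an intracellularly measured Km (RFU hr–1 μM–1).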

Assay [2] has as its system Mycobacterium tuberculosis. Briefly: Induction of nitrous acid production in NRP2 phase Mycobacterium bovis BCG at 1.85 uM to 100 uM after 2 days under hypoxic non replicating condition in presence of DAF-FM diacetate. It is filed as functional, organism-based. Particulars: variant bovis BCG.
Assay [3] deals with Mycobacterium tuberculosis. Briefly: Induction of nitrous acid production in NRP2 phase Mycobacterium bovis BCG under aerobic condition in presence of DAF-FM diacetate. The format is functional, organism-based. The note with it: variant bovis BCG. Put shortly:
as §1

In assay [4] the test system is Mycobacterium tuberculosis. Put plainly: Induction of nitrous acid production in NRP2 phase Mycobacterium bovis BCG at 20 uM by fluorescence quenching measurement in presence of C-PTIO. The note with it: variant bovis BCG. The format is functional, organism-based. In outline:
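BCG cells preloaded with DAF-FM diacetate were treated with 20 μM nitroimidazole in the presence of increasing concentrations of the NO scavenger C-PTIO. NO read as fluorescence. Three independent replicates, error as SD.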

Activity calls are given as the source filed them. No cut-off for these calls is given here.

Turning to `O=[N+]([O-])c1cn2c(n1)OC[C@@H](NCc1ccc(OCc3ccc(OC(F)(F)F)cc3)cc1)C2`, the Ratio in assay [1] was found to be 76.9.
`O=[N+]([O-])c1cn2c(n1)OC[C@@H](OCc1ccc(OC(F)(F)F)cc1)C2` [PRETOMANID]: the outcome in assay [2] and in assay [3] was Active. The result in assay [4] was inactive. Also, the Ratio in assay [1] amounted to 12.5.
As to `O=[N+]([O-])c1cn2c(n1)OC[C@@H](NCCc1ccc(OC(F)(F)F)cc1)C2`, the Ratio in assay [1] is recorded as 28.7.
Same read-out and setting: with `O=[N+]([O-])c1cn2c(n1)OC[C@@H](NCCCCc1ccc(OC(F)(F)F)cc1)C2` the figure was 71.6.
The same measure, in the same setting: with `O=[N+]([O-])c1cn2c(n1)OC[C@@H](NCCCc1ccc(OC(F)(F)F)cc1)C2` the figure was 60.1; with `O=[N+]([O-])c1cn2c(n1)NC[C@@H](OCc1ccc(OC(F)(F)F)cc1)C2`, 4.8; with `CCCCc1ccc(CN[C@@H]2COc3nc([N+](=O)[O-])cn3C2)cc1`, 4.7.
Take `O=[N+]([O-])c1cn2c(n1)OC[C@@H](NCc1ccc(OC(F)(F)F)cc1)C2`: in assay [1], the Ratio was determined as 10.1.
